Columns and labels:
Melanocortin receptor 4 = Melanocortin receptor 4 (Homo sapiens, UniProt P32245); assay: Binding affinity to MC4 receptor
Vasopressin V1a receptor = Vasopressin V1a receptor (Homo sapiens, UniProt P37288); assay: Binding affinity to V1a receptor
[1] = molecular target: T1, C5a anaphylatoxin chemotactic receptor 1 (Homo sapiens, UniProt P21730); assay: Antagonist activity at human C5aR expressed in human PMN cells assessed as inhibition of glucosaminidase release; format: functional, cell-based
T1 sequence (P21730 whole entry): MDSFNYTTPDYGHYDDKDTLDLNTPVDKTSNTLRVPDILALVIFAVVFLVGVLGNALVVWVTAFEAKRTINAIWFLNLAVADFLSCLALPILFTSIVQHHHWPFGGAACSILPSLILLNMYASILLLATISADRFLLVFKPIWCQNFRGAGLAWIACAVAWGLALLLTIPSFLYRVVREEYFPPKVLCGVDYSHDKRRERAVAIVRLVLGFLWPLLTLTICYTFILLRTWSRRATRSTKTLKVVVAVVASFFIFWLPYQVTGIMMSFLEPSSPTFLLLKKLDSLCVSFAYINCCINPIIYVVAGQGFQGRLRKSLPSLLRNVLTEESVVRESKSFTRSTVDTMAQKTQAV

J774.A1 = assay: Inhibition of C5a-induced chemotaxis of mouse J774A.1 cells; format: functional, cell-based
In short: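 Mouse J774A.1 cells; chemotaxis induced by C5a, inhibition measured and IC50 (µM) determined.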

Nociceptin receptor = Nociceptin receptor (Homo sapiens, UniProt P41146); assay: Binding affinity to ORL1 receptor
Chain of Nociceptin receptor (P41146 whole entry): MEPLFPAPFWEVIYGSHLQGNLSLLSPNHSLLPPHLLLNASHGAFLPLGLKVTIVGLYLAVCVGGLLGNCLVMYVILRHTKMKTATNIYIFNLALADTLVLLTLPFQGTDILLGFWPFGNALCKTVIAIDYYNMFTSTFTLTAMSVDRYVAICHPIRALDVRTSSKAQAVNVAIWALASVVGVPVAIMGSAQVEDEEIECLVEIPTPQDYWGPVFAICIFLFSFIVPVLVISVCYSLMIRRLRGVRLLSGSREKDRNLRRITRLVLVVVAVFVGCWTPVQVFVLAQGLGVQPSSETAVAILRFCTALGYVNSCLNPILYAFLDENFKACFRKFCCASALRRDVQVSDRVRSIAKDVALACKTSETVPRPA

CYP3A4 = CYP3A4 (Homo sapiens, UniProt P08684); assay: Inhibition of CYP3A4 at 10 uM; format: ADME
Chain of CYP3A4 (P08684 whole entry): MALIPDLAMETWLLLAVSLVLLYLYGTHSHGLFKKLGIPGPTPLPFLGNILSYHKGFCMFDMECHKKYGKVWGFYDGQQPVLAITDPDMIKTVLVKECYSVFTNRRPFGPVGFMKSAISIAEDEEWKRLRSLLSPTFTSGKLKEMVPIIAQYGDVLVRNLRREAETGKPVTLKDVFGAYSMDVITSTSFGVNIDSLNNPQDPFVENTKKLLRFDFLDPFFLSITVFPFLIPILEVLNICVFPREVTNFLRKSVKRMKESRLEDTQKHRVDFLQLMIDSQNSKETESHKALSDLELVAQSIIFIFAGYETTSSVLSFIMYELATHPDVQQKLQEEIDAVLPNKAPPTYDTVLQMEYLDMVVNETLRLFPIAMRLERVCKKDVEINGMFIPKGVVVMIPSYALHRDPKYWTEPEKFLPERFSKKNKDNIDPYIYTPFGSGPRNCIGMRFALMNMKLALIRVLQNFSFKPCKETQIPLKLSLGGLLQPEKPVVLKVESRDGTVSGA

[2] = molecular target: T1, C5a anaphylatoxin chemotactic receptor 1; assay: Antagonist activity at human C5aR in CD88 transfected RBL cells assessed as inhibition of C5a-induced glucosaminidase release; format: functional, cell-based
In short: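 Functional antagonism read as inhibition of glucosaminidase release stimulated by C5a from RBL cells transfected with CD88 (RBL+); IC50 in µM.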

Substance-K receptor = molecular target: T2, Substance-K receptor (Homo sapiens, UniProt P21452); assay: Binding affinity to NK2 receptor
T2 sequence (P21452 whole entry): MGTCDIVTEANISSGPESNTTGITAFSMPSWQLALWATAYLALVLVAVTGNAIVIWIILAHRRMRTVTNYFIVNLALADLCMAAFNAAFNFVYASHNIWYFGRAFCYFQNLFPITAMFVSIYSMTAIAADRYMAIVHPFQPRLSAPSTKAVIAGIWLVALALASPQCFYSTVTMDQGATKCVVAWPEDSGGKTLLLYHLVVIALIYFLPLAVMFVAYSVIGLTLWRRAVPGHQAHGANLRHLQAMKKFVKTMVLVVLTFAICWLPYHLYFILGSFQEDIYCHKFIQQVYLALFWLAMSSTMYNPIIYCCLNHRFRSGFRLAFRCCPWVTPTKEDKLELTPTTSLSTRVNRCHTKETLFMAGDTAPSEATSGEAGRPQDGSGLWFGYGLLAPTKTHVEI

[3] = Stability in human liver microsome after 1 hr; format: ADME; conditions: liver microsomes, read-out: Stability
In short: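 Compound incubated with human liver microsomes, 1 h at 37 °C; read-out is % of parent remaining.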

[4] = molecular target: T1, C5a anaphylatoxin chemotactic receptor 1; assay: Inhibition of C5a binding to human C5aR expressed in HEK293 cells; format: cell-based
[5] = molecular target: T3, C5a anaphylatoxin chemotactic receptor 1 (Homo sapiens) (UniProt P21730); assay: Agonist activity at human C5aR in CD88 transfected RBL cells at 286 uM; format: functional, cell-based
T3 sequence (whole entry): T1 sequence (P21730 whole entry)

Chain of Melanocortin receptor 4 (P32245 whole entry): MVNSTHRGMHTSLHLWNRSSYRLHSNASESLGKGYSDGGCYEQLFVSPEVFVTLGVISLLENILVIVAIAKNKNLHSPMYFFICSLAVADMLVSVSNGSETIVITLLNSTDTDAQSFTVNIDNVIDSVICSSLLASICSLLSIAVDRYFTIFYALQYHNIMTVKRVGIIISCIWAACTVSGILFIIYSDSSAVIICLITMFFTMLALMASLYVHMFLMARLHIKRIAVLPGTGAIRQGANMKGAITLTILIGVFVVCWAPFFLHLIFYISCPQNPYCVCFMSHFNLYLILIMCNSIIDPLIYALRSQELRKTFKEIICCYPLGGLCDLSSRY
Chain of Vasopressin V1a receptor (P37288 whole entry): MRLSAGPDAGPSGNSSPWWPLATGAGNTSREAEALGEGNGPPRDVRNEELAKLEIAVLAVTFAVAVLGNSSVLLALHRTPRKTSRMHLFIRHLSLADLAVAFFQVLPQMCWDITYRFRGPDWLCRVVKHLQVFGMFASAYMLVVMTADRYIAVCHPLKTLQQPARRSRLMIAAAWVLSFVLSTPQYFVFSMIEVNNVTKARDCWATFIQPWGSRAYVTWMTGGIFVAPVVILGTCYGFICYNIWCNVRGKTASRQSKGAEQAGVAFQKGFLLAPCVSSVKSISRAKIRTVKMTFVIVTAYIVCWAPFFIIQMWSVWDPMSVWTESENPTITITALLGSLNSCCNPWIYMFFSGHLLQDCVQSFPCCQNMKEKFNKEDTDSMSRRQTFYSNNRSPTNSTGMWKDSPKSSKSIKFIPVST

SMILES | IC50 (J774.A1) [nM] | inhibition at 10 µM (CYP3A4) [%] | remaining at 1 h [3] [%] | Activity [5] [%] | also measured
CC(C)CC[C@@H](NC(=O)[C@@H]1CCCN1C(=O)[C@H](CCCN)NC(=O)[C@H](Cc1ccccc1)NC(=O)[C@@H]1CC(=O)NC(=O)N1)C(=O)N[C@@H](Cc1ccc(F)cc1)C(=O)N[C@@H](Cc1ccccc1)C(N)=O | 420 | 38 | 80 |  | IC50 (Melanocortin receptor 4): 13000 nM; IC50 (Vasopressin V1a receptor): 740 nM; IC50 [1]: 41 nM; IC50 (Nociceptin receptor): > 50000 nM; IC50 [2]: 39 nM; IC50 (Substance-K receptor): 710 nM; IC50 [4]: 111 nM
CC(=O)N[C@@H](Cc1ccccc1)C(=O)N[C@H]1CCCNC(=O)[C@H](CCCN=C(N)N)NC(=O)[C@H](Cc2c[nH]c3ccccc23)NC(=O)[C@@H](CC2CCCCC2)NC(=O)[C@@H]2CCCN2C1=O | 7100 | 77 | 10 |  | 
CC(=O)N[C@@H](Cc1ccccc1)C(=O)N[C@@H](CCCN)C(=O)N1CCC[C@H]1C(=O)N[C@H](CCC(C)C)C(=O)N[C@H](Cc1ccc(Cl)c(Cl)c1)C(=O)N[C@H](Cc1ccccc1)C(N)=O |  |  |  | 7.2 | 
CC(=O)N[C@@H](Cc1ccccc1)C(=O)N[C@@H](CCCN)C(=O)N1CCC[C@H]1C(=O)N[C@H](CCC(C)C)C(=O)N[C@H](Cc1cccc(Cl)c1)C(=O)N[C@H](Cc1ccccc1)C(N)=O |  |  |  | 1.2 | 

Source: ChEMBL document CHEMBL1148673, “Peptidomimetic C5a receptor antagonists with hydrophobic substitutions at the C-terminus: increased receptor specificity and in vivo activity” (Bioorg Med Chem Lett, 2006)
